From ChEMBL document CHEMBL1955770, “Inhibition of S/G2 phase CDK4 reduces mitotic fidelity” (J Biol Chem, 2006)
Calls of active or inactive are those of the source. The rule behind the calls is not given here.

How the values were obtained:
[1] = Cell cycle arrest in human SK-MEL-13 cells assessed as accumulation at S phase at 2 uM treated 1 hr and measured 10 hr post double hydroxyurea-synchrony release using propidium iodide staining by FACS analysis (reference value: 16 %); format: functional, cell-based
Procedure, shortened: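 SK-Mel-13 cells synchronized with 2 mM hydroxyurea, then treated with 2 μM CDK4 inhibitor or left untreated 1 h after release. Harvested at indicated times post-release, ethanol-fixed, propidium iodide/RNase stained, and DNA content read by FACS. Proportions of G1, S and G2/M cells derived with ModFit.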

HeLa [2] = test: Cell cycle arrest in human HeLa cells assessed as accumulation at G2/M phase at 2 uM treated 2 hr and measured 10 hr post double thymidine-synchrony release using propidium iodide staining by FACS analysis (reference value: 31 %); format: functional
Procedure, shortened: (§1)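 Cells harvested at set times post-release, fixed in 70% ethanol, stained with 5 μg/ml propidium iodide plus 0.5 mg/ml RNase A, and analysed by flow cytometry. Cell-cycle phase fractions calculated by ModFit.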

[3] = target: Cyclin-dependent kinase 1/cyclin B1 (Homo sapiens, UniProt P06493); test: Inhibition of human CDK1-GST-tagged cyclin B using his-tagged Rb as substrate after 30 mins by scintillation counting method; format: protein-complex assay
A2058 [4] = test: Cell cycle arrest in human A2058 cells assessed as accumulation at S phase at 2 uM treated 1 hr and measured 10 hr post double hydroxyurea-synchrony release using propidium iodide staining by FACS analysis (reference value: 35 %); format: functional
[5] = target: Cyclin-dependent kinase 4/cyclin D1 (Homo sapiens, UniProt P11802); test: Inhibition of human GST-tagged CDK4-cyclin D1 using his-tagged Rb as substrate after 30 mins by scintillation counting method; format: protein-complex assay
HeLa [6] = test: Cell cycle arrest in human HeLa cells assessed as accumulation at G2/M phase at 2 uM treated 4 hr and measured 8 hr post double thymidine-synchrony release using propidium iodide staining by FACS analysis (reference value: 86 %); format: functional; procedure, shortened: as §1
A2058 [7] = test: Cell cycle arrest in human A2058 cells assessed as accumulation at G1 phase at 2 uM treated 1 hr and measured 10 hr post double hydroxyurea-synchrony release using propidium iodide staining by FACS analysis; format: functional
MDA-MB-435 = test: Antiproliferative activity against human MDA-MB-435 cells assessed as inhibition of S phase after 48 hrs by MTT assay; format: functional, cell-based; details: MDA-MB-435, 48 h
Procedure, shortened: (§2)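 Cells grown in DMEM with 3 mM HEPES and 10% Serum Supreme at 37 °C, 5% CO2. Proliferation read by MTT assay 48 h after drug addition; IC50 given as mean of two separate determinations, each in duplicate.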

[8] = Inhibition of p38 MAPK using fluorescent substrate by IMAP assay
Procedure, shortened: (§3)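 Run in-house using IMAP: phosphorylated fluorescent peptide substrate binds preferentially to immobilized metal beads, which quantifies kinase activity. ATP at 3× the Km of each enzyme.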

[9] = Inhibition of AKT using fluorescent substrate by IMAP assay; procedure, shortened: as §3
HeLa [10] = test: Cell cycle arrest in human HeLa cells assessed as accumulation at G1 phase at 2 uM treated 6 hr and measured 10 hr post double thymidine-synchrony release using propidium iodide staining by FACS analysis (reference value: 68 %); format: functional
[11] = Cell cycle arrest in Rb-competent human SK-MEL-13 cells assessed as accumulation at sub-diploid phase at 2 uM after 24 hrs by FACS analysis; format: functional
Procedure, shortened: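 Ethanol-fixed cells stained with propidium iodide/RNase A, DNA content read by FACS, phase and sub-diploid fractions calculated with ModFit.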

Insulin receptor = Insulin receptor (Homo sapiens, UniProt P06213); test: Inhibition of insulin receptor using fluorescent substrate by IMAP assay; procedure, shortened: as §3
NCI-H460 = test: Toxicity in human H460a cells at IC50 after 3 days by MTT assay; format: cell-based; details: nci-h460, 72 h
HeLa [12] = test: Cell cycle arrest in human HeLa cells assessed as accumulation at G2/M phase at 2 uM treated 4 hr and measured 12 hr post double thymidine-synchrony release using propidium iodide staining by FACS analysis (reference value: 17 %); format: functional; procedure, shortened: as §1
RKO = test: Antiproliferative activity against human RKO cells assessed as inhibition of S phase after 48 hrs by MTT assay; format: functional, cell-based; procedure, shortened: as §2
HeLa [13] = test: Cell cycle arrest at G2 phase in human HeLa cells assessed as delay in phosphotyrosine 15 CDK1 accumulation at 2 uM treated at early S phase measured after 6-14 hr post thymidine-synchrony release by immunoblot method; format: functional, cell-based
Procedure, shortened: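 HeLa cells synchronized by double thymidine block and released, treated with 2 μM inhibitor in early S phase, or left untreated. Harvested at set times after release, lysed in NETN with phosphatase and protease inhibitors, run on SDS-PAGE and immunoblotted for cyclin B1 and phosphotyrosine 15 CDK1/2, with cyclin D3 as loading control. Detection by HRP secondary and ECL.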

SW480 = test: Antiproliferative activity against human SW480 cells assessed as inhibition of S phase after 48 hrs by MTT assay; format: functional, cell-based; details: SW480, 48 h; procedure, shortened: as §2
[14] = target: High affinity nerve growth factor receptor (Homo sapiens) (UniProt P04629); test: Inhibition of TRKA at 1 uM
[15] = target: Dual specificity protein kinase TTK (Homo sapiens) (UniProt P33981); test: Inhibition of TTK at 1 uM
[16] = target: Myotonin-protein kinase (Homo sapiens) (UniProt Q09013); test: Inhibition of DMPK at 1 uM
[17] = target: Ephrin type-A receptor 4 (Homo sapiens) (UniProt P54764); test: Inhibition of EPHA4 at 1 uM
[18] = target: Ephrin type-A receptor 6 (Homo sapiens) (UniProt Q9UF33); test: Inhibition of EPHA6 at 1 uM
[19] = target: Tyrosine-protein kinase SYK (Homo sapiens) (UniProt P43405); test: Inhibition of SYK at 1 uM
[20] = target: Phosphorylase b kinase gamma catalytic chain, liver/testis isoform (Homo sapiens) (UniProt P15735); test: Inhibition of PHKG2 at 1 uM
[21] = target: Platelet-derived growth factor receptor beta (Homo sapiens) (UniProt P09619); test: Inhibition of PDGFRB at 1 uM
[22] = target: RAF proto-oncogene serine/threonine-protein kinase (Homo sapiens) (UniProt P04049); test: Inhibition of RAF1 at 1 uM
[23] = target: Serine/threonine-protein kinase PAK 6 (Homo sapiens) (UniProt Q9NQU5); test: Inhibition of PAK6 at 1 uM
[24] = target: Ephrin type-A receptor 8 (Homo sapiens) (UniProt P29322); test: Inhibition of EPHA8 at 1 uM
[25] = target: Serine/threonine-protein kinase pim-2 (Homo sapiens) (UniProt Q9P1W9); test: Inhibition of PIM2 at 1 uM
[26] = target: Serine/threonine-protein kinase Nek2 (Homo sapiens) (UniProt P51955); test: Inhibition of NEK2 at 1 uM
[27] = target: Calcium/calmodulin-dependent protein kinase type 1D (Homo sapiens) (UniProt Q8IU85); test: Inhibition of CAMK1D at 1 uM
Procedure, shortened: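 Competition binding screen across a kinase panel with compound at 1 μM. Read-out is % competition. Kinases not hit at this concentration were scored '<50'. No Kd was determined for hits.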

Chain of Cyclin-dependent kinase 4/cyclin D1 (P11802 whole entry): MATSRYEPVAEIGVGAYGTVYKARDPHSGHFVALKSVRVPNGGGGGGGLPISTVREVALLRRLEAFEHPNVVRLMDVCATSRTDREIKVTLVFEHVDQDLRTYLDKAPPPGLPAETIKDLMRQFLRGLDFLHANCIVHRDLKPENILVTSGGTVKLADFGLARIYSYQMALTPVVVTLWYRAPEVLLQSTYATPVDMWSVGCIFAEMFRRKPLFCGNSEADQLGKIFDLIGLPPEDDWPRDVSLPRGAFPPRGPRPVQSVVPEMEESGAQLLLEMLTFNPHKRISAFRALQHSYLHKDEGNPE
Chain of Cyclin-dependent kinase 4/cyclin D1 (P24385 whole entry, further chain): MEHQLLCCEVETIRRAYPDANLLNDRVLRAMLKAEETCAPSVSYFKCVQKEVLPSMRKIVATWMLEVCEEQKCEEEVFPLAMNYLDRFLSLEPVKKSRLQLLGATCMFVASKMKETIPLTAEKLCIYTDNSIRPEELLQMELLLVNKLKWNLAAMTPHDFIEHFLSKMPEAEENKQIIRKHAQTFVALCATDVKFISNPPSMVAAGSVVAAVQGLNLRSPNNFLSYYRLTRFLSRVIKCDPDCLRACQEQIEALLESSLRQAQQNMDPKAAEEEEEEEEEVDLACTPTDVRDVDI
Chain of Insulin receptor (P06213 28-758 limits assumed): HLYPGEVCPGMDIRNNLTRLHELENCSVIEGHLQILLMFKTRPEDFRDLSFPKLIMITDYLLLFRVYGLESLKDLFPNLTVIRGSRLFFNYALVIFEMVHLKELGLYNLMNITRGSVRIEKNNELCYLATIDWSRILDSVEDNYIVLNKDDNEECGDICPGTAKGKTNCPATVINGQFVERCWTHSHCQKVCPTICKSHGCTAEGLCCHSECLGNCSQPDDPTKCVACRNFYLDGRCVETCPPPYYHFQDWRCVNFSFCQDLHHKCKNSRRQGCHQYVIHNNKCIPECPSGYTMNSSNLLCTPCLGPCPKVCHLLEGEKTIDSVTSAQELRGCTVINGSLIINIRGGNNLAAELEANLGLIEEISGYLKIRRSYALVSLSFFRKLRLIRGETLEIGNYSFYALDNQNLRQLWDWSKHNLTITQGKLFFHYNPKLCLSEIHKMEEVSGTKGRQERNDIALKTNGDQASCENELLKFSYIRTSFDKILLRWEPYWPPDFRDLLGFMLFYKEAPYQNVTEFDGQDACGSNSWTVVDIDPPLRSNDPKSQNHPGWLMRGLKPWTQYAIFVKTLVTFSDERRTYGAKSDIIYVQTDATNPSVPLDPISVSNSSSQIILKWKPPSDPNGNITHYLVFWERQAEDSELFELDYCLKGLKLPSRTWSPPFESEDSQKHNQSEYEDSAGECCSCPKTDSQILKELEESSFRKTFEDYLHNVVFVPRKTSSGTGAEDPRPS
Chain of Insulin receptor (P06213 763-1382 limits assumed): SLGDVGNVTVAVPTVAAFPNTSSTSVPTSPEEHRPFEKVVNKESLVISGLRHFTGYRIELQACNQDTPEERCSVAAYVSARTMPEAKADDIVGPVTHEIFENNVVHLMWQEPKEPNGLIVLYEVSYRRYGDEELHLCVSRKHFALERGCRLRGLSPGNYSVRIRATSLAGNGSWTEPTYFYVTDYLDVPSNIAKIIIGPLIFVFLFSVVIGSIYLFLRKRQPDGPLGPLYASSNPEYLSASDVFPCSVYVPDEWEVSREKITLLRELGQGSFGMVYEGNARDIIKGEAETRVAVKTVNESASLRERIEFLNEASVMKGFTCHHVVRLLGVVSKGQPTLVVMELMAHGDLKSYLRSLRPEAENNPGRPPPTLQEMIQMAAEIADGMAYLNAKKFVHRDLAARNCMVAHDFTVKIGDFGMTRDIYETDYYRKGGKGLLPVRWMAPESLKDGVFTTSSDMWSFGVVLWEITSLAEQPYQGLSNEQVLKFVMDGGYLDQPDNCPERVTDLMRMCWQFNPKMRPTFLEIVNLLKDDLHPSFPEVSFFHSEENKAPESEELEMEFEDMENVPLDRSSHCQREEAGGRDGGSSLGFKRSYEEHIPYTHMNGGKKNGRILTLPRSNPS
Chain of Cyclin-dependent kinase 1/cyclin B1 (P06493 whole entry): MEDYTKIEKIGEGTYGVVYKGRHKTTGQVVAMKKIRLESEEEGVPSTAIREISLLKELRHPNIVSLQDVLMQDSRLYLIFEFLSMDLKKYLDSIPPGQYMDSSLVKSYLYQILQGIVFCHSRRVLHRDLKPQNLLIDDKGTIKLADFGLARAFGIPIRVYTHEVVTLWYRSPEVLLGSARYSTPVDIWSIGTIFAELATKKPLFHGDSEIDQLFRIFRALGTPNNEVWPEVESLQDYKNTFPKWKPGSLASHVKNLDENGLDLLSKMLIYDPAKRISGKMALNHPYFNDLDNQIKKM
Chain of Cyclin-dependent kinase 1/cyclin B1 (P14635 whole entry, further chain): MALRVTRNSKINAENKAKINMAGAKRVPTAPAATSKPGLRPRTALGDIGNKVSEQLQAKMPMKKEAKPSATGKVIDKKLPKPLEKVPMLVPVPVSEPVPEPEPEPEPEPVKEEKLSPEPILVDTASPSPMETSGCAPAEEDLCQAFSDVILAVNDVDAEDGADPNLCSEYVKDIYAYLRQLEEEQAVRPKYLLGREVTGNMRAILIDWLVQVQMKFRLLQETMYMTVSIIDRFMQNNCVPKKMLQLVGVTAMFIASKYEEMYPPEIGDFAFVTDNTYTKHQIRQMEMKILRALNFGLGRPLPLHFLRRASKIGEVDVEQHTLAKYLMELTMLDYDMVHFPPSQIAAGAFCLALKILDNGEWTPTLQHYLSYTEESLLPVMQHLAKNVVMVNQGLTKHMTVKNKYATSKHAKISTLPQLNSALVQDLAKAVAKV
Chain of Calcium/calmodulin-dependent protein kinase type 1D (Homo sapiens) (Q8IU85 whole entry, looked up): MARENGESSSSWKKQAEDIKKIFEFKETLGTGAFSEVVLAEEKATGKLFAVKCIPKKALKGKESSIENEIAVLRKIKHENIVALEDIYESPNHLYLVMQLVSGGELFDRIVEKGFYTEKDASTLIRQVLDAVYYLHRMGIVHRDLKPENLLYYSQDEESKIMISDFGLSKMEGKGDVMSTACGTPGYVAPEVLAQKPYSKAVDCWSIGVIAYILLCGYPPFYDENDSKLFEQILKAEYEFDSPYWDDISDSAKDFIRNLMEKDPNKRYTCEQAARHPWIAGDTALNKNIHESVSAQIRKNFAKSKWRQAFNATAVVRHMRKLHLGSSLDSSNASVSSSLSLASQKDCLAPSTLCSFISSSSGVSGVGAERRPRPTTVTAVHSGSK
Chain of Myotonin-protein kinase (Homo sapiens) (Q09013 whole entry): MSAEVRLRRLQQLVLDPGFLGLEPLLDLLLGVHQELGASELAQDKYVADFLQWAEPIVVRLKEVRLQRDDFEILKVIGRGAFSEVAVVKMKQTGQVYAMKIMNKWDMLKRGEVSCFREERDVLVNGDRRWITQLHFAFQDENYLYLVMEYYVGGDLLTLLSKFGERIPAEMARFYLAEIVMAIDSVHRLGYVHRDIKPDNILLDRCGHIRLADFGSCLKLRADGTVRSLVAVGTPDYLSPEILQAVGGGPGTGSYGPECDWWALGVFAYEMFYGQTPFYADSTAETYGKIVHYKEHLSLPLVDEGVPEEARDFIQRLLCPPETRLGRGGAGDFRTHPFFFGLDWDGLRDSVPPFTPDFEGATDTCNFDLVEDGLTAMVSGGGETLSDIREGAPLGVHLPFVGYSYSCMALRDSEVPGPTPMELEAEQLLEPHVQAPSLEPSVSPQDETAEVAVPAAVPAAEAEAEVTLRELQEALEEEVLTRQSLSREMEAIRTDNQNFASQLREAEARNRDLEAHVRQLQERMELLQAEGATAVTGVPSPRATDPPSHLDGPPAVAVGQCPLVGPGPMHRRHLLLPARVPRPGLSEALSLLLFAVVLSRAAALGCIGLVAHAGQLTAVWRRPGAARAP
Chain of Platelet-derived growth factor receptor beta (Homo sapiens) (P09619 whole entry): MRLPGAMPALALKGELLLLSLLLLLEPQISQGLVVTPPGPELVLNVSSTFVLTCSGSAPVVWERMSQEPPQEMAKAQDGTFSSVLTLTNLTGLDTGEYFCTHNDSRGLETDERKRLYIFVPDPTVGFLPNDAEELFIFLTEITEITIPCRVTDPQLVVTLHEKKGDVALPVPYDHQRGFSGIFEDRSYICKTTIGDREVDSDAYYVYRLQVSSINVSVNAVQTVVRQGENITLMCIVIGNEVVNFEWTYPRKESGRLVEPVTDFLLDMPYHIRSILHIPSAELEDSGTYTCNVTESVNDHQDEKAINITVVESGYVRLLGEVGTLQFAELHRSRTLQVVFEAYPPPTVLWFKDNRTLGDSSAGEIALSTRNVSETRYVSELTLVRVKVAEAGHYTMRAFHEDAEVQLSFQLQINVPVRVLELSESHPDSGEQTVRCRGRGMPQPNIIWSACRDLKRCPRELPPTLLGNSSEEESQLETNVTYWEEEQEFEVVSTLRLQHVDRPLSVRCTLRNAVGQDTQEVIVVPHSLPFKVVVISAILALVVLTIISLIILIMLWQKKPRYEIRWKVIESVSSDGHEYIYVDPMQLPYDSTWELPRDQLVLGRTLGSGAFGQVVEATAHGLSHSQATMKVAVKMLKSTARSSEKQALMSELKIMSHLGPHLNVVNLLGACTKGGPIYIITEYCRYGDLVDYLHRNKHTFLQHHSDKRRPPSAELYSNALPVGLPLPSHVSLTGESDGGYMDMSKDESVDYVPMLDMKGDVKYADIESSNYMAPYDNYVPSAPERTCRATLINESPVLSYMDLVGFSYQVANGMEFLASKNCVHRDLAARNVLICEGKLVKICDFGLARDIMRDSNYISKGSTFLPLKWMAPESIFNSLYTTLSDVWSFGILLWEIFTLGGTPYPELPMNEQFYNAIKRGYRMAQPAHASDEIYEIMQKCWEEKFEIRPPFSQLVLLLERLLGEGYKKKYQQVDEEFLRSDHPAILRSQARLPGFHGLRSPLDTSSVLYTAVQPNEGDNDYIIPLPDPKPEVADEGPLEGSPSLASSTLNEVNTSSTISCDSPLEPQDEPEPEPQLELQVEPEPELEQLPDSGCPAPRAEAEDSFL

Row | IC50 [3] | IC50 [5] | IC50 (MDA-MB-435) | IC50 [8] | IC50 [9] | IC50 (Insulin receptor) | IC50 (SW480) | Compound | Activity [1] | Activity (HeLa [2]) | Activity (A2058 [4]) | Activity (HeLa [6]) | Activity (A2058 [7]) | Activity (HeLa [10]) | Activity [11] | Activity (NCI-H460) | Activity (HeLa [12]) | IC50 (RKO) | Activity (HeLa [13]) | further results
1 | 1.97 µM | 0.02 µM | 1.2 µM | > 100 µM | > 200 µM | 24 µM | 1.06 µM | COc1cccc(C(=O)c2sc(Nc3ccc(N4CCN(C(C)C)CC4)cc3)nc2N)c1 | 14% | 90% | 36% | 91% | 7% | 56% | 9% | Toxic | 62% | 0.54 µM | Active | 
2 | 3.04 µM | 0.02 µM | 3.06 µM | 29 µM | > 200 µM | 71 µM | 3.67 µM | CN1CCN(c2ccc(Nc3nc(N)c(C(=O)c4ccc5c(c4)OCCO5)s3)cc2)CC1 | 14% | 90% | 36% | 91% | 7% | 56% | 9% | Toxic | 62% | 1.6 µM | Active | inhibition [14]: < 50%; inhibition [15]: 78%; inhibition [16]: < 50%; inhibition [17]: < 50%; inhibition [18]: < 50%; inhibition [19]: < 50%; inhibition [20]: < 50%; inhibition [21]: < 50%; inhibition [22]: < 50%; inhibition [23]: < 50%; inhibition [24]: < 50%; inhibition [25]: < 50%; inhibition [26]: < 50%; inhibition [27]: < 50%
